Data as given in ChEMBL document CHEMBL5113533 (J Med Chem, 2022).
Active and inactive are the calls of the source. The calls are words filed in the database; no cut-off is given here.

Columns and labels:
THP-1 [1] = test: Antiinflammatory activity against Escherichia coli induced human THP-1 cells assessed as reduction in proinflammatory phenotype at 1 uM for 1 hr followed by Escherichia coli stimulation and measured upto 24 hrs by MALDI-TOF MS analysis; format: functional, cell-based
In short: (§1)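 THP-1 cells pre-treated with compound for 1 h, then infected with live E. coli (MOI 2), spun 500g 5 min, left 15 or 30 min for uptake, then 100 μg/mL gentamicin for 1 h and 20 μg/mL gentamicin thereafter, up to 24 h. Pellets frozen on dry ice, thawed, washed in 100 mM Tris–HCl pH 7.5 at 4 °C, and read by MALDI-TOF MS as the normalized m/z 4964/4632 ratio.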

[2] = molecular target: MAP kinase-activated protein kinase 2 (Homo sapiens) (UniProt P49137); test: Inhibition of MK2 in Escherichia coli -stimulated human THP-1 cells assessed as reduction in p38alpha MAPK phosphorylation at 1 uM pretreated for 1 hr followed by Escherichia coli stimulation and measured up to 15 mins by western blot analysis; format: cell-based; settings: time 1.15 hrs
Chain of MAP kinase-activated protein kinase 2 (Homo sapiens) (P49137 whole entry, looked up): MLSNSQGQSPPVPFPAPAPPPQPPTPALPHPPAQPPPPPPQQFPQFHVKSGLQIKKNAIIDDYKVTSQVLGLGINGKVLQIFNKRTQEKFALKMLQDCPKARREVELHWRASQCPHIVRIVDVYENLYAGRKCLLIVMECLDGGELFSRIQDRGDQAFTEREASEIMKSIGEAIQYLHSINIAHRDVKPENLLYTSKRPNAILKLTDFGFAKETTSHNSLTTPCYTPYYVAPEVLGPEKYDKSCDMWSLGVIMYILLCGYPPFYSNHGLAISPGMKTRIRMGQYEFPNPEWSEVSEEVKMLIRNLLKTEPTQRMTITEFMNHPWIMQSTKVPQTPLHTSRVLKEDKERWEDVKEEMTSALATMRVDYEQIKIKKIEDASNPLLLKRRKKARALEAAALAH

[3] = molecular target: Mitogen-activated protein kinase 14 (Homo sapiens) (UniProt Q16539); test: Binding affinity to P38alpha (unknown origin) measured at 0.05 to 333.33 nM after 600 secs by SPR analysis; settings: dose 0.05-333.33 nM, time 600.0 sec
Chain of Mitogen-activated protein kinase 14 (Homo sapiens) (Q16539 whole entry): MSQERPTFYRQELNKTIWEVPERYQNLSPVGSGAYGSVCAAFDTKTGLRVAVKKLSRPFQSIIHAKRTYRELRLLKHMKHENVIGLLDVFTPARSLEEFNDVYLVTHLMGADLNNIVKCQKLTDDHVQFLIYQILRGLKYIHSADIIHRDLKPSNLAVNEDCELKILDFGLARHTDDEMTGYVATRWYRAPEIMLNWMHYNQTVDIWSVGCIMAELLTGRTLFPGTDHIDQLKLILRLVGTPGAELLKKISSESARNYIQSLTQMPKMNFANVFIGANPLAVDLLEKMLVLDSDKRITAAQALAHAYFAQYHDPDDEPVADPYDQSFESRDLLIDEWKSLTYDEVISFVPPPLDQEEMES
In short: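 Biotinylated avidin-p38α was captured on a streptavidin chip from 50 μg/mL, reaching about 7719 RU. A 10-point series (0.05–333.33 nM) ran multicycle at 2 °C against a control surface: 90 s injection at 30 μL/min, then 600 s dissociation.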

THP-1 [4] = test: Inhibition of human Escherichia coli stimulated monocyte activation in human THP-1 cells assessed as decrease in IL-1beta expression level at 5 uM pretreated for 1 hr and measured up to 24 hrs; format: functional, cell-based
In short: (§2)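 THP-1 cells pre-treated 1 h with 5 μM compound, then live E. coli up to 24 h. Label-free quantitative proteomics: S-Trap digestion (TCEP reduction, N-ethylmaleimide alkylation, trypsin 2 h at 47 °C), Orbitrap LC–MS/MS with a 180 min gradient. Changes called at FDR <0.05 and 1.5-fold.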

[5] = molecular target: Mitogen-activated protein kinase 14 (Homo sapiens) (UniProt Q16539); settings: THP-1, dose 5.0 µM, time 1.15 hrs
THP-1 [6] = test: Antiinflammatory activity against LPS-stimulated human THP-1 cells assessed as reduction in IL-6 level pretreated for 1 hr followed by LPS stimulation and measured upto 24 hrs by ELISA analysis; format: functional, cell-based
In short: (§3)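 THP-1 cells pre-treated with compound for 1 h (5 μM or 1 μM, depending on the compound), then stimulated with 100 ng/mL LPS. Culture supernatant was taken at 24 h, and TNF-α, IL-6 or IL-1β was measured by sandwich ELISA at 450 nm with 540 nm correction; four biological replicates.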

OCI-AML2 [7] = test: Antiinflammatory activity against Escherichia coli-stimulated human OCI-AML2 cells assessed reduction in TNFalpha level measured at 24 hrs by ELISA analysis; format: functional, cell-based
In short: (§4)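 OCI-AML2 cells stimulated with live E. coli (MOI 2, gentamicin protection). TNF-α, IL-6 and IL-1β in culture supernatant measured by ELISA at 24 h post-treatment, 450 nm with 540 nm correction, four biological replicates.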

THP-1 [8] = test: Inhibition of human Escherichia coli stimulated monocyte activation in human THP-1 cells assessed as decrease in CD44 expression level at 5 uM pretreated for 1 hr and measured up to 24 hrs; format: functional, cell-based
THP-1 [9] = test: Inhibition of human Escherichia coli stimulated monocyte activation in human THP-1 cells assessed as upregulation of MMP9 expression level at 5 uM pretreated for 1 hr and measured up to 24 hrs; format: functional, cell-based; in short: as §2
THP-1 [10] = test: Inhibition of human Escherichia coli stimulated monocyte activation in human THP-1 cells assessed as suppression of CD11c expression level at 5 uM pretreated for 1 hr and measured up to 24 hrs by flow cytometric analysis; format: functional, cell-based
THP-1 [11] = test: Inhibition of human Escherichia coli stimulated monocyte activation in human THP-1 cells assessed as suppression of CD54 expression level at 5 uM pretreated for 1 hr and measured up to 24 hrs by flow cytometric analysis; format: functional, cell-based
THP-1 [12] = test: Inhibition of human Escherichia coli stimulated monocyte activation in human THP-1 cells assessed as decrease in MMP9 expression level at 5 uM pretreated for 1 hr and measured up to 24 hrs; format: functional, cell-based; in short: as §2
THP-1 [13] = test: Inhibition of human Escherichia coli stimulated monocyte activation in human THP-1 cells assessed as suppression of CD14 expression level at 5 uM pretreated for 1 hr and measured up to 24 hrs; format: functional, cell-based
THP-1 [14] = test: Inhibition of human Escherichia coli stimulated monocyte activation in human THP-1 cells assessed as increase in Filamin-B expression level at 5 uM pretreated for 1 hr and measured up to 24 hrs; format: functional, cell-based; in short: as §2
THP-1 [15] = test: Inhibition of human Escherichia coli stimulated monocyte activation in human THP-1 cells assessed as suppression of CD49a expression level at 5 uM pretreated for 1 hr and measured up to 24 hrs by flow cytometric analysis; format: functional, cell-based
[16] = molecular target: MAP kinase-activated protein kinase 2 (Homo sapiens) (UniProt P49137); test: Inhibition of MK2 in Escherichia coli -stimulated human THP-1 cells assessed as reduction in p38alpha MAPK phosphorylation at 5 uM pretreated for 1 hr followed by Escherichia coli stimulation and measured up to 15 mins by western blot analysis; format: cell-based; settings: time 1.15 hrs
THP-1 [17] = test: Inhibition of cell adhesion in human Escherichia coli stimulated-THP-1 cells by crystal violet staining based assay; format: functional
In short: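 E. coli-stimulated THP-1 cells washed twice with PBS, fixed 15 min in 4% paraformaldehyde, stained 10 min with 5 mg/mL crystal violet, lysed 30 min in 2% SDS. Absorbance read at 550 nm; four biological replicates.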

THP-1 [18] = test: Antiinflammatory activity against LPS-stimulated human THP-1 cells assessed as reduction in TNFalpha level pretreated for 1 hr followed by LPS stimulation and measured upto 24 hrs by ELISA analysis; format: functional, cell-based; in short: as §3
THP-1 [19] = test: Antiinflammatory activity against LPS-stimulated human THP-1 cells assessed as TNF-alpha secretion pretreated for 1 hr followed by LPS stimulation and measured upto 24 hrs by ELISA analysis; format: functional, cell-based; in short: as §3
THP-1 [20] = test: Antiinflammatory activity against Escherichia coli induced human THP-1 cells assessed as reduction in proinflammatory phenotype at 5 uM for 1 hr followed by Escherichia coli stimulation and measured upto 24 hrs by MALDI-TOF MS analysis; format: functional, cell-based; in short: as §1
THP-1 [21] = test: Inhibition of P38 MAPK pathway in Escherichia coli-stimulated human THP-1 cells assessed as reduction in TNFalpha expression at 5 uM pretreated for 1 hr followed by Escherichia coli stimulation and measured up to 24 hrs by ELISA analysis
In short: (§5)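 THP-1 cells pre-treated 1 h with 5 μM compound, then infected with live E. coli (MOI 2), followed by gentamicin killing of extracellular bacteria. TNF-α, IL-6 or IL-1β in supernatant measured by ELISA at 24 h, absorbance at 450 nm with 540 nm correction.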

THP-1 [22] = test: Antiinflammatory activity against LPS-stimulated human THP-1 cells assessed as disappearance inflammatory phenotype at 5 uM pretreated for 1 hr followed by LPS stimulation and measured upto 24 hrs by ELISA analysis; format: functional, cell-based
[23] = molecular target: Mitogen-activated protein kinase 14 (Homo sapiens) (UniProt Q16539); settings: THP-1, dose 5.0 µM, time 1.15 hrs; remark: listed apart in the source
THP-1 [24] = test: Inhibition of P38 MAPK pathway in Escherichia coli-stimulated human THP-1 cells assessed as reduction in IL-1beta expression at 5 uM pretreated for 1 hr followed by Escherichia coli stimulation and measured upto 24 hrs by ELISA analysis; in short: as §5
THP-1 [25] = test: Antiinflammatory activity against LPS-stimulated human THP-1 cells assessed as reduction in IL-1beta level pretreated for 1 hr followed by LPS stimulation and measured upto 24 hrs by ELISA analysis; format: functional, cell-based; in short: as §3
THP-1 [26] = test: Inhibition of human Escherichia coli stimulated monocyte activation in human THP-1 cells assessed as decrease in ICAM-1 expression level at 5 uM pretreated for 1 hr and measured up to 24 hrs; format: functional, cell-based
THP-1 [27] = test: Inhibition of human Escherichia coli stimulated monocyte activation in human THP-1 cells assessed as decrease in TLR2 expression level at 5 uM pretreated for 1 hr and measured up to 24 hrs; format: functional, cell-based; in short: as §2
Monocyte = test: Antiinflammatory activity against LPS-stimulated human primary monocyte cells assessed reduction in TNFalpha level measured at 24 hrs by ELISA analysis; format: functional, cell-based
In short: (§6)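 CD14+ monocytes from healthy-donor blood (Lymphoprep, then pan-monocyte isolation) or patient AML cells (cultured in IMDM with 20% FBS, IL-3 and SCF). Cells pre-treated 1 h with 5 μM or 1 μM compound, then 100 ng/mL LPS; TNF-α in supernatant measured by ELISA at 24 h. Four (monocytes) or two (AML) biological replicates, error shown as SD.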

THP-1 [28] = test: Inhibition of human Escherichia coli stimulated monocyte activation in human THP-1 cells assessed as increase in ROCK1 expression level at 5 uM pretreated for 1 hr and measured up to 24 hrs; format: functional, cell-based; in short: as §2
THP-1 [29] = test: Inhibition of human Escherichia coli stimulated monocyte activation in human THP-1 cells assessed as […] of CD44 expression level at 5 uM pretreated for 1 hr and measured up to 24 hrs; format: functional, cell-based
[30] = test system: Acute myeloid leukemic cell; test: Antiinflammatory activity against LPS-stimulated patient derived primary AML cells assessed reduction in TNFalpha level measured at 24 hrs by ELISA analysis; format: functional, cell-based; settings: Homo sapiens; in short: as §6
OCI-AML2 [31] = test: Inhibition of MK2 in Escherichia coli-stimulated human OCI-AML2 cells assessed as reduction inMK2 phosphorylation pretreated for 1 hr followed by Escherichia coli stimulation and measured up to 15 mins by western blot analysis; format: cell-based; settings: time 1.15 hrs
NCI-H929 = test: Inhibition of MK2 in Escherichia coli-stimulated human NCI-H929 cells assessed as reduction in MK2 phosphorylation pretreated for 1 hr followed by Escherichia coli stimulation and measured up to 15 mins by western blot analysis; format: cell-based; settings: time 1.15 hrs
THP-1 [32] = test: Inhibition of P38 MAPK pathway in Escherichia coli-stimulated human THP-1 cells assessed as reduction in IL-6 expression at 5 uM pretreated for 1 hr followed by Escherichia coli stimulation and measured up to 24 hrs by ELISA analysis; in short: as §5
OCI-AML2 [33] = test: Antiinflammatory activity against Escherichia coli-stimulated human OCI-AML2 cells assessed reduction in IL-1beta level measured at 24 hrs by ELISA analysis; format: functional, cell-based; in short: as §4
THP-1 [34] = test: Inhibition of human Escherichia coli stimulated monocyte activation in human THP-1 cells assessed as decrease in CD14 expression level at 5 uM pretreated for 1 hr and measured up to 24 hrs; format: functional, cell-based
OCI-AML2 [35] = test: Antiinflammatory activity against Escherichia coli-stimulated human OCI-AML2 cells assessed reduction in IL-6 level measured at 24 hrs by ELISA analysis; format: functional, cell-based; in short: as §4

Cc1c(F)cc(C(=O)NC2CC2)cc1-c1ccc(C(=O)NCC(C)(C)C)cn1
Activity (THP-1 [1]): Active
inhibition [2]: Active

Cc1ccc(C(=O)Nc2ccc(CN3CCN(C)CC3)c(C(F)(F)F)c2)cc1C#Cc1cnc2cccnn12
Activity [3]: Active

Cc1cn(-c2cc(NC(=O)c3ccc(C)c(Nc4nccc(-c5cccnc5)n4)c3)cc(C(F)(F)F)c2)cn1 [NILOTINIB]
inhibition (THP-1 [4]): Active
Tm [5]: 55.1 °C
Activity (THP-1 [6]): Active
Activity (OCI-AML2 [7]): Active
inhibition (THP-1 [8]): Active
inhibition (THP-1 [9]): Active
inhibition (THP-1 [10]): Active
inhibition (THP-1 [11]): Active
inhibition (THP-1 [12]): Active
inhibition (THP-1 [13]): Active
inhibition (THP-1 [14]): Active
inhibition (THP-1 [15]): Active
inhibition [16]: Active
inhibition (THP-1 [17]): Active
Activity (THP-1 [18]): Active
IC50 (THP-1 [19]): 400 nM
Activity [3]: Active
Activity (THP-1 [20]): Active
inhibition (THP-1 [21]): Active
Activity (THP-1 [22]): Active
Tm [23]: 60.7 °C
inhibition (THP-1 [24]): Active
Activity (THP-1 [25]): Active
inhibition (THP-1 [26]): Active
inhibition (THP-1 [27]): Active
Activity (Monocyte): Active
inhibition (THP-1 [28]): Active
inhibition (THP-1 [29]): Active
Activity [30]: Active
inhibition (OCI-AML2 [31]): Active
inhibition (NCI-H929): Active
inhibition (THP-1 [32]): Active
Activity (OCI-AML2 [33]): Active
inhibition (THP-1 [34]): Active
Activity (OCI-AML2 [35]): Active
